According to ChEMBL document CHEMBL4311988, “Identification of novel non-nucleoside vinyl-stilbene analogs as potent norovirus replication inhibitors with a potential host-targeting mechanism” (Eur J Med Chem, 2019):
pEC50: −log10 of the molar value. Activity calls are given as the source filed them. No cut-off for these calls is given here.

How the values were obtained:
[1] = tested on: Norovirus; assay: Antiviral activity against human norovirus infected in human HG23 cells assessed as inhibition of viral replication at 10 uM after 3 days by qRT-PCR analysis relative to control; format: functional; design: scale not given: the % may be the effect or the level left
[2] = Therapeutic index, ratio of CC50 for cytotoxicity against human HG23 cells harboring human norovirus replicons to EC50 for antiviral activity against norovirus infected in human HG23 cells; format: toxicity, cell-based; settings: read-out: Ratio CC50/EC50
[3] = Cytotoxicity against human HG23 cells assessed as cell viability at 10 uM after 3 days by tetrazolium dye based assay relative to control; settings: read-out: Activity
How it was run: (§1)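 HG23 cells were treated with DMSO or compound for 3 days, at 10 μM for single-point testing or across a dose range for CC50. Viability was read with a tetrazolium salt (EZ-CYTOX) reagent. Values are means of the most representative triplicate experiment with standard deviations.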

[4] = tested on: Norovirus; assay: Antiviral activity against human norovirus infected in human HG23 cells assessed as inhibition of viral replication after 3 days by qRT-PCR analysis; format: functional, organism-based; settings: HG23, 72 h
[5] = tested on: Norovirus; assay: Antiviral activity against human norovirus infected in HG23 cells assessed as inhibition of neomycin phosphotransferase protein expression after 3 days by Western blot analysis; format: functional, organism-based; settings: HG23, 72 h
How it was run: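 HG23 replicon cells were given DMSO or increasing compound concentrations for 3 days. Whole-cell RIPA extracts were quantified by Bradford assay and equal protein amounts run on SDS-PAGE. Blots on PVDF were probed with rabbit anti-neomycin phosphotransferase (1:500), with anti-HSF-1 (1:1000) on blots. EC50 came from dose-response; values are means of a representative triplicate experiment.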

[6] = biological target: T1, Heat shock factor protein 1 (Homo sapiens) (UniProt Q00613); assay: Activation of HSF-1 in human HG23 cells transfected with human norovirus after 72 hrs by dual-luciferase reporter gene assay; format: cell-based
T1 sequence (whole entry): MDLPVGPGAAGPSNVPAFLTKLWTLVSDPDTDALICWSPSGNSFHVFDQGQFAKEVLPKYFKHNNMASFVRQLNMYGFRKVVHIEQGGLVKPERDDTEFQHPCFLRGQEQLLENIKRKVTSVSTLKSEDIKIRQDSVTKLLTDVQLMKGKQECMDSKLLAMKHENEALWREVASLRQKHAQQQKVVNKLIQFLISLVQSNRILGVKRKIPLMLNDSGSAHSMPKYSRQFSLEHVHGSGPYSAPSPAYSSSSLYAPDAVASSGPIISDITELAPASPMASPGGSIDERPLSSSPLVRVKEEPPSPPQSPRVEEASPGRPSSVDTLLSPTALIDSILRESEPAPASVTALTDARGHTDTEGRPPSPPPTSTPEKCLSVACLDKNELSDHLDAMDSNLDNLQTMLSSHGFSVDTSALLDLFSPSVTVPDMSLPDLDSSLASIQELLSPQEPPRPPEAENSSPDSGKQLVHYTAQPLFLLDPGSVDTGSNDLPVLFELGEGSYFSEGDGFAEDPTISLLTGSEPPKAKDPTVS
How it was run: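 HG23 cells carrying the NV replicon were transfected with a Cignal finder reporter array and then given DMSO or 10 μM test compound for 72 h. Luciferase activity for each pathway was read with a dual-luciferase reagent.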

[7] = Cytotoxicity against human HG23 cells assessed as reduction in cell viability after 3 days by tetrazolium dye based assay; how it was run: as §1
[8] = Metabolic stability in mouse liver microsomes assessed as compound remaining at 1 uM preincubated for 5 mins followed by NADPH addition and measured after 30 mins in presence of NADPH relative to control; format: ADME, Microsome; settings: read-out: Stability
How it was run: (§2)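 Human or mouse liver microsomes (0.5 mg/ml) in 0.1 M phosphate buffer pH 7.4 were preincubated with compound at 1 μM for 5 min at 37 °C. An NADPH regeneration system was then added or omitted, and incubation continued 30 min at 37 °C. Reactions were stopped with acetonitrile containing internal standard. Parent compound remaining was measured by LC-MS/MS (C18 column, 0.1% formic acid water/acetonitrile).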

[9] = Metabolic stability in mouse liver microsomes assessed as compound remaining at 1 uM after 30 mins in absence of NADPH by LC-MS/MS analysis relative to control; format: ADME, Microsome; settings: read-out: Stability; how it was run: as §2
[10] = tested on: Norovirus GII.4; assay: Inhibition of norovirus GII.4 RNA-dependent RNA polymerase using poly(C)RNA as substrate incubated for 10 mins and measured after 15 mins by picogreen staining based assay
How it was run: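 Recombinant human norovirus GII.4 Sydney 2012 RdRp (400 ng) was preincubated with compound (10 μM) or DMSO (0.5% v/v) for 10 min at 25 °C. It was then added to 5 μM rGTP, 6 μg/mL poly(C), 2.5 mM MnCl₂, 5 mM DTT, 0.01% BSA and 0.005% Tween 20 in 20 mM Tris-HCl pH 7.5. After 15 min at 25 °C, reactions were stopped with 10 mM EDTA and dsRNA quantified by PicoGreen fluorescence (ex 480/em 520). Two independent experiments were run in triplicate.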

[11] = Metabolic stability in human liver microsomes assessed as compound remaining at 1 uM preincubated for 5 mins followed by NADPH addition and measured after 30 mins by LC-MS/MS analysis relative to control; format: ADME, Microsome; settings: read-out: Stability; how it was run: as §2
[12] = Metabolic stability in human liver microsomes assessed as compound remaining at 1 uM after 30 mins in absence of NADPH by LC-MS/MS analysis relative to control; format: ADME, Microsome; settings: read-out: Stability; how it was run: as §2

SMILES | Activity [1] | viability at 72 h, 10 µM [3] | other results
C[C@@]1(O)[C@H](O)[C@@H](CO)O[C@H]1n1ccc(N)nc1=O | 24.8% | 78.5% | selectivity ratio [2]: 3.1; pEC50 [4]: 5.40; pEC50 [5]: 5.32; Activity [6]: Active; CC50 at 72 h [7]: 12.2 µM
Brc1ccc(/C=C/c2ccccc2)cc1 | 54.5% | 130% | 
C=Cc1c(OC)cc(/C=C/c2ccc(C(=O)OCc3ccc(C(F)(F)F)cc3)cc2)cc1OC | 58.4% | 109% | 
C=Cc1c(OC)cc(/C=C\c2ccc(C(=O)N3CCN(Cc4ccc(C(F)(F)F)cc4)CC3)cc2)cc1OC | 64.9% | 90.9% | 
C=Cc1c(OC)cc(/C=C/c2cc(OC)cc(OC)c2)cc1OC | 43.4% | 99.6% | 
C=Cc1c(OC)cc(/C=C/c2ccc(C(=O)OCc3ccc(F)cc3)cc2)cc1OC | 36% | 101% | 
C=Cc1c(OC)cc(/C=C/c2ccc(C(=O)N3CCN(Cc4ccc(F)cc4)CC3)cc2)cc1OC | 12.1% | 55.7% | 
C#CCOC(=O)c1ccc(/C=C/c2cc(OC)c(C=C)c(OC)c2)cc1 | 71.3% | 103% | 
COc1cc(/C=C/c2cc(OC)cc(OC)c2)cc(OC)c1 | 119% | 99.2% | 
C=Cc1ccc(/C=C/c2ccccc2)cc1 | 26.5% | 102% | 
COc1cc(/C=C/c2cc(OC)c(CCO)c(OC)c2)cc(OC)c1 | 272.8% | 99.8% | 
COc1cc(/C=C/c2cc(OC)c(Br)c(OC)c2)cc(OC)c1 | 184.9% | 99.7% | 
CCc1c(OC)cc(/C=C/c2cc(OC)cc(OC)c2)cc1OC | 94% | 69.3% | 
C=Cc1c(OC)cc(/C=C/c2ccccc2C(F)(F)F)cc1OC | 83.2% | 99.7% | 
C=Cc1c(OC)cc(/C=C/c2ccc(C(=O)N3CCN(C(C)C)CC3)cc2)cc1OC | 55.3% | 60.5% | 
C=Cc1c(OC)cc(/C=C/c2ccc(C(=O)O)cc2)cc1OC | 81.3% | 112% | 
C=Cc1c(OC)cc(/C=C/c2ccc(C(=O)NCc3ccco3)cc2)cc1OC | 33.8% | 109% | 
C=Cc1c(OC)cc(/C=C/c2ccc(C(=O)NCCc3ccccn3)cc2)cc1OC | 13.5% | 96.3% | selectivity ratio [2]: > 69; remaining at 0.5 h, 1 µM [8]: 38.3%; remaining at 0.5 h, 1 µM [9]: 83.1%; pEC50 [4]: 5.84; inhibition [10]: inactive; remaining at 0.5 h, 1 µM [11]: 44.1%; remaining at 0.5 h, 1 µM [12]: > 100%; pEC50 [5]: 5.71; CC50 at 72 h [7]: > 100 µM
C=Cc1c(OC)cc(/C=C/c2ccc(C(=O)NCCc3ccncc3)cc2)cc1OC | 15.4% | 100% | selectivity ratio [2]: > 50; remaining at 0.5 h, 1 µM [8]: 67.7%; remaining at 0.5 h, 1 µM [9]: 88.4%; pEC50 [4]: 5.70; inhibition [10]: inactive; remaining at 0.5 h, 1 µM [11]: 20%; remaining at 0.5 h, 1 µM [12]: 92.1%; pEC50 [5]: 6.15; CC50 at 72 h [7]: > 100 µM

SMILES | Activity [1] | viability at 72 h, 10 µM [3] | other results
C=Cc1c(OC)cc(/C=C/c2ccc(C(=O)OC)cc2)cc1OC | 58.2% | 111% | 
OCCc1ccc(/C=C/c2ccccc2)cc1 | 43.2% | 101% | 
C=Cc1c(OC)cc(CCc2ccc(C(=O)N3CCN(Cc4ccc(C(F)(F)F)cc4)CC3)cc2)cc1OC | 132.1% | 77.3% | 
COc1ccc(CCN(C)CCCC(C#N)(c2ccc(OC)c(OC)c2)C(C)C)cc1OC (stereo not given) [VERAPAMIL] |  |  | remaining at 0.5 h, 1 µM [11]: 13.6%
COc1cc(/C=C/c2cc(O)c(CCO)c(O)c2)cc(OC)c1 | 200.8% | 99% | 
C=Cc1c(OC)cc(/C=C/c2cccc(C(F)(F)F)c2)cc1OC | 66.6% | 98.4% | 
C=Cc1c(OC)cc(/C=C/c2ccc(C(=O)NCCc3c[nH]c4ccccc34)cc2)cc1OC | 46.6% | 106% | 
C=Cc1c(OC)cc(/C=C/c2ccc(C(=O)OCc3ccccc3)cc2)cc1OC | 134.9% | 106% | 
C=CCNC(=O)c1ccc(/C=C/c2cc(OC)c(C=C)c(OC)c2)cc1 | 62.4% | 91.6% | 
C=Cc1c(OC)cc(/C=C/c2ccc(OCOC)cc2)cc1OC | 165.7% | 97.5% | 
C=Cc1c(OC)cc(/C=C/c2ccc(C(=O)NCCc3ccccc3)cc2)cc1OC | 28.4% | 99.7% | 
C=Cc1c(OC)cc(/C=C/c2ccc(F)cc2)cc1OC | 38.4% | 93.2% | 
C=Cc1c(OC)cc(/C=C/c2ccc(C(=O)NCCc3ccc(O)cc3)cc2)cc1OC | 40.8% | 103% | 
C=Cc1ccc(/C=C/c2cc(OC)cc(OC)c2)cc1 | 77.1% | 138% | 
C=Cc1c(OC)cc(/C=C/c2ccc(C(=O)N3CCN(Cc4ccc(OC)cc4)CC3)cc2)cc1OC | 30.4% | 21.5% | 
C=Cc1c(OC)cc(/C=C/c2ccc(C(=O)N3CCN(CCO)CC3)cc2)cc1OC | 110.4% | 93.3% | 
C=Cc1c(OC)cc(/C=C/c2ccc(C(=O)Nc3ccc(C(F)(F)F)cc3)cc2)cc1OC | 70.8% | 92.5% | 
C=Cc1c(OC)cc(/C=C/c2ccc(C(F)(F)F)cc2)cc1OC | 19.4% | 97.5% | selectivity ratio [2]: > 2.2; pEC50 [4]: 5.36; pEC50 [5]: 5.10; CC50 at 72 h [7]: > 10 µM
